How the values were obtained:
[1] = target: T1, Microtubule-associated protein 1 light chain 3 alpha (Homo sapiens, UniProt Q9H492); assay: Displacement of sGFP-p62-LIR peptide from human N-terminal SNAP-fused LC3A by time-resolved FRET assay
How it was run: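 HTRF displacement: 10 nM N-terminal SNAP-LC3A labeled with terbium cryptate (donor) and 1 μM p62-LIR-sGFP (acceptor), with compound at varying concentrations in 1% DMSO. Buffer 25 mM HEPES pH 7.5, 150 mM KF, 10% glycerol, 0.1% CHAPS, 5 mM DTT. Incubated 2 h at RT; excitation 340 nm, emission read at 520 and 620 nm. IC50 with SD; Ki calculated.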

[2] = target: Microtubule-associated protein 1 light chain 3 beta (Homo sapiens, UniProt Q9GZQ8); assay: Displacement of sGFP-p62-LIR peptide from human N-terminal SNAP-fused LC3B by time-resolved FRET assay
[3] = target: T1, Microtubule-associated protein 1 light chain 3 alpha; assay: Binding affinity to recombinant LC3A (unknown origin) assessed as shift of melting temperature by differential scanning fluorimetry
How it was run: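 LC3A at 30 μM in HTRF buffer with 0.1% CHAPS, 2.5× SYPRO orange, 300 μM inhibitor and 1% DMSO, with a no-protein background. Heated 25.0 to 79.8 °C at 1 °C/min; excitation 490 nm, emission 570 nm. Tm taken as the first-derivative maximum; ΔTm against DMSO control. Triplicates in three independent experiments.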

[4] = target: T1, Microtubule-associated protein 1 light chain 3 alpha; assay: Binding affinity to human LC3A expressed in Escherichia coli BL21-(DE3) by isothermal titration calorimetry
How it was run: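 His-tagged LC3A from E. coli BL21(DE3), TEV-cleaved and purified by IMAC, reverse IMAC and SEC into HTRF buffer (25 mM HEPES pH 7.5, 150 mM KF, 10% glycerol, 5 mM DTT), plus 0.1% CHAPS and 1% DMSO. ITC at 25 °C, stirring 75 rpm: 80 μM protein; inhibitor at 500 μM or 1 mM. Injection settings optimized per compound; dilution heats checked by blank titrations.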

SMILES | IC50 ([1]; read-out: IC50) [µM] | Ki ([1]; read-out: Ki) [µM] | also measured
CCn1nccc1-c1ccc2c(O)c(NC(=O)c3cccc(CCC(C)C)c3)c(=O)oc2c1 | 190 | 38.9 | 
CC(C)Oc1cccc(C(=O)Nc2c(O)c3ccc(O)cc3oc2=O)c1 |  | 103 | 
CCCCSc1cccc(C(=O)Nc2c(O)c3ccc(O)cc3oc2=O)c1 |  | 18 | 
CC(C)CCc1cccc(C(=O)Nc2c(O)c3ccc(NS(=O)(=O)c4cccc5ccccc45)cc3oc2=O)c1 | 31.2 | 6.4 | 
CCCCc1cccc(C(=O)Nc2c(O)c3ccc(O)cc3oc2=O)c1 |  | 12 | 
CCCSc1cccc(C(=O)Nc2c(O)c3ccc(O)cc3oc2=O)c1 |  | 32 | 
CC(C)CCc1cccc(C(=O)Nc2c(O)c3ccc(NS(=O)(=O)CC(C)C)cc3oc2=O)c1 | 110 | 22.6 | 
CCCCOc1cccc(C(=O)Nc2c(O)c3ccc(O)cc3oc2=O)c1 |  | 69 | 
Cc1ccccc1S(=O)(=O)Nc1ccc2c(O)c(NC(=O)c3cccc(CCC(C)C)c3)c(=O)oc2c1 | 76 | 15.6 | 
CCCc1cccc(C(=O)Nc2c(O)c3ccc(O)cc3oc2=O)c1 |  | 20 | 
CC(C)Sc1cccc(C(=O)Nc2c(O)c3ccc(O)cc3oc2=O)c1 |  | 47 | 
CC(C)CCc1cccc(C(=O)Nc2c(O)c3ccc(NS(=O)(=O)CCc4ccccc4)cc3oc2=O)c1 | 36.7 | 7.5 | IC50 ([2]; read-out: IC50): 66.3 µM; Ki ([2]; read-out: Ki): 7.4 µM
CC(C)CCc1cc(C(=O)Nc2c(O)c3ccc(O)cc3oc2=O)ccc1F | 107 | 21.8 | 
CCCCS(=O)(=O)Nc1cccc(C(=O)Nc2c(O)c3ccc(O)cc3oc2=O)c1 |  | 26 | 
CCSc1cccc(C(=O)Nc2c(O)c3ccc(O)cc3oc2=O)c1 |  | 42 | 
CC(C)CCc1cccc(C(=O)Nc2c(O)c3ccc(NC(=O)CCC(=O)O)cc3oc2=O)c1 | 217 | 44.3 | 
CC(C)[C@H](NC(=O)OC(C)(C)C)C(=O)Nc1c(O)c2ccc(O)cc2oc1=O |  |  | IC50 [2]: Not Active; Ki [2]: Not Active; IC50 [1]: Not Active; Ki [1]: Not Active
CC(C)CCc1cccc(C(=O)Nc2c(O)c3ccc(-c4cccc(C(=O)O)c4)cc3oc2=O)c1 | 35.3 | 7.2 | 
CC(C)Cc1cccc(C(=O)Nc2c(O)c3ccc(O)cc3oc2=O)c1 |  | 20 | 

SMILES | IC50 ([1]; read-out: IC50) [µM] | Ki ([1]; read-out: Ki) [µM] | also measured
CC(C)CCc1cccc(C(=O)Nc2c(O)c3ccc(NS(=O)(=O)Cc4ccccc4)cc3oc2=O)c1 | 73.1 | 15 | 
O=C(Nc1c(O)c2ccc(O)cc2oc1=O)c1cccc(OCC2CC2)c1 |  | 137 | Ki [2]: Not Active
O=C(Nc1c(O)c2ccc(O)cc2oc1=O)c1cccc(CCC2CC2)c1 |  | 13 | 
CC(=O)Nc1ccc2c(O)c(NC(=O)c3cccc(CCC(C)C)c3)c(=O)oc2c1 | 120 | 24.6 | 
CCCOc1cccc(C(=O)Nc2c(O)c3ccc(O)cc3oc2=O)c1 |  | 143 | 
CCOc1cccc(C(=O)Nc2c(O)c3ccc(O)cc3oc2=O)c1 |  | 129 | Ki [2]: Not Active
COc1cccc(C(=O)Nc2c(O)c3ccc(O)cc3oc2=O)c1 |  |  | Ki [2]: Not Active; Ki [1]: Not Active
CC(C)CSc1cccc(C(=O)Nc2c(O)c3ccc(O)cc3oc2=O)c1 |  | 52 | 
CC(C)CCc1cccc(C(=O)Nc2c(O)c3ccc(-c4ccnn4Cc4ccccc4)cc3oc2=O)c1 | 813 | 167 | IC50 [2]: Not Active; Ki [2]: Not Active
CC(C)CS(=O)(=O)Nc1cccc(C(=O)Nc2c(O)c3ccc(O)cc3oc2=O)c1 |  | 53 | 
CC(C)CCc1cccc(C(=O)Nc2c(O)c3ccc(NS(=O)(=O)c4ccccc4)cc3oc2=O)c1 | 85.9 | 17.6 | 
O=C(Nc1c(O)c2ccc(O)cc2oc1=O)c1cccc(OCc2ccccc2)c1 |  | 44 | 
O=C(Nc1c(O)c2ccc(O)cc2oc1=O)c1cccc(CCc2ccccc2)c1 |  | 75 | 
CCCS(=O)(=O)Nc1cccc(C(=O)Nc2c(O)c3ccc(O)cc3oc2=O)c1 |  | 144 | 
C=CCOc1cccc(C(=O)Nc2c(O)c3ccc(O)cc3oc2=O)c1 |  | 20 | 
CC(C)CCc1ccccc1C(=O)Nc1c(O)c2ccc(O)cc2oc1=O | 215 | 44 | 
Cc1c(O)ccc2c(O)c(NC(=O)c3ccc(O)c(CCC(C)C)c3)c(=O)oc12 | 119 | 24.3 | ΔTm [3]: 0.7 °C; Kd [4]: 14.2 µM
CC(C)CCc1cccc(C(=O)Nc2c(O)c3ccc(NC(=O)CCCC(=O)O)cc3oc2=O)c1 | 229 | 46.9 | 
CC[C@H](C)[C@H](NC(=O)OC(C)(C)C)C(=O)Nc1c(O)c2ccc(O)cc2oc1=O |  |  | IC50 [2]: Not Active; Ki [2]: Not Active; IC50 [1]: Not Active; Ki [1]: Not Active

SMILES | IC50 ([1]; read-out: IC50) [µM] | Ki ([1]; read-out: Ki) [µM] | also measured
CC(C)CCc1cccc(C(=O)Nc2c(O)c3ccc(O)cc3oc2=O)c1 | 64.8 | 13.3 | ΔTm [3]: 1.4 °C; Kd [4]: 17.2 µM
O=C(Nc1c(O)c2ccc(O)cc2oc1=O)c1cccc(SCC2CC2)c1 |  | 13 | 
CC(C)CCc1cccc(C(=O)Nc2c(O)c3ccc(-c4ccnn4C)cc3oc2=O)c1 | 219 | 44.8 | 
CC(C)CCc1cccc(C(=O)Nc2c(O)c3ccc(-c4ccc(C(=O)O)cc4)cc3oc2=O)c1 | 92.1 | 18.9 | 
CC(C)S(=O)(=O)Nc1cccc(C(=O)Nc2c(O)c3ccc(O)cc3oc2=O)c1 |  | 39 | 
Cc1ccc(S(=O)(=O)Nc2ccc3c(O)c(NC(=O)c4cccc(CCC(C)C)c4)c(=O)oc3c2)cc1 | 59.9 | 12.3 | 
CCCCCc1cccc(C(=O)Nc2c(O)c3ccc(O)cc3oc2=O)c1 |  | 12 | 
CC(C)(C)OC(=O)NCC(=O)Nc1c(O)c2ccc(O)cc2oc1=O |  |  | IC50 [2]: Not Active; Ki [2]: Not Active; IC50 [1]: Not Active; Ki [1]: Not Active
CC(C)CCc1cccc(C(=O)Nc2c(O)c3ccc(-c4coc5ccccc45)cc3oc2=O)c1 |  |  | IC50 [2]: Not Active; Ki [2]: Not Active; IC50 [1]: Not Active; Ki [1]: Not Active
COc1ccc(C(=O)Nc2c(O)c3ccc(O)cc3oc2=O)cc1CCC(C)C | 64.4 | 13.2 | 
CC(C)CCc1cc(C(=O)Nc2c(O)c3ccc(O)cc3oc2=O)ccc1O | 128 | 26.2 | ΔTm [3]: 0.8 °C; Kd [4]: 27.5 µM
CCCC[C@H](NC(=O)OC(C)(C)C)C(=O)Nc1c(O)c2ccc(O)cc2oc1=O | 668 | 137 | Ki [2]: Not Active; IC50 ([2]; read-out: IC50): 668 µM
Cc1c(O)ccc2c(O)c(NC(=O)c3cccc(CCC(C)C)c3)c(=O)oc12 | 160 | 32.7 | ΔTm [3]: 0 °C; Kd [4]: 15.7 µM
CS(=O)(=O)Nc1cccc(C(=O)Nc2c(O)c3ccc(O)cc3oc2=O)c1 |  | 130 | 
CC(C)CCc1cccc(C(=O)Nc2c(O)c3ccc(-c4cccc5ccccc45)cc3oc2=O)c1 | 42.8 | 8.8 | 
CC(C)CCc1cccc(C(=O)Nc2c(O)c3ccc(-c4ccccc4-c4ccccc4)cc3oc2=O)c1 | 515 | 105 | IC50 [2]: Not Active; Ki [2]: Not Active
O=C(Nc1c(O)c2ccc(O)cc2oc1=O)c1cccc(Oc2ccccc2)c1 |  | 44 | 
CC(C)C[C@@H](NC(=O)OC(C)(C)C)C(=O)Nc1c(O)c2ccc(O)cc2oc1=O |  |  | IC50 [1]: Not Active; Ki [1]: Not Active

— ChEMBL document CHEMBL4834414 (J Med Chem, 2021)
